TAAR1 agonist – agonists of human TAAR1; AID 624467; CHO RD-HGA16 TAAR1, Fluo-8 calcium fluorescence; vehicle wells 0%, saturating PEA agonist 100%; Q96RJ0; 360,000 tested, 0.99% active; activation, % at 3 µM;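 active means activation above the mean activation of all test compounds in the run plus 3 SD, cut at about 38% in these data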
Target sequence (Q96RJ0 whole entry, looked up): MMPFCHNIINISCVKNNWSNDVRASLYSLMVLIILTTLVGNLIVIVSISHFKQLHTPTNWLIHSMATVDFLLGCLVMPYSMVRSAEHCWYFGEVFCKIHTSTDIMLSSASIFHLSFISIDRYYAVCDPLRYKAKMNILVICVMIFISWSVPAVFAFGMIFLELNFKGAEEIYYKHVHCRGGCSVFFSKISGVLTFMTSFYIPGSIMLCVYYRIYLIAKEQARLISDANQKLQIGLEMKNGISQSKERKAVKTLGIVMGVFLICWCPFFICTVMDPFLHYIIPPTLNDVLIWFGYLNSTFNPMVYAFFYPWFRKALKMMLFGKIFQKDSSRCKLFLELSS
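test system = CHO RD-HGA16 cells carrying human TAAR1 plus Gα16 | schedule = 17-24 h seeding, 75 min 37 °C dye, 30 min RT | compound dosing = 3 µM single concentration | control set = DMSO and PEA EC100 | replicates = n 1 | signal = Fluo-8 fluorescence, 5 s baseline then 140 s kinetic read | measure = percent activation vs PEA EC100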
rCAG binder – molecules binding r(CAG) RNA repeats. r(CAG) RNA repeat, TO-PRO-1 dye displacement fluorescence. inhibition, % at 3 µM. AID 651821. 370,000 tested, 1.3% active;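 active means inhibition above the plate cutoff, the mean of all test compounds on that plate plus 3 SD, cut at about 35% in these data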;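 further: higher means more dye released from RNA so lower well fluorescence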
HCV core dimer – blocks dimerization of HCV core protein; TR-FRET GST/Flag-core106 dimerization, 1536-well; inhibition, % at 5 µM; 300,000 tested, 0.33% active; AID 1899;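 active means inhibition above the mean of all tested compounds plus 3 SD, set per screening campaign, cut at about 45% in these data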
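Test system: GST/Flag-tagged HCV core106 proteins; Medium: KF-containing HEPES buffer, pH 7.45, DTT, CHAPS, BSA; Times: compound-protein-antibody incubation 4 h at 22.5 °C; Detection: TR-FRET 671 and 617 nm emission; Benchmarks: wells lacking GST-core106 and wells with excess unlabelled core106.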
HCV NS3 hel inh – inhibitors of Hepatitis C virus NS3 helicase. NS3 helicase DNA unwinding, Cy5 molecular beacon fluorescence. inhibition, % at 10.9 µM. 290,000 tested, 0.56% active. AID 1800;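 active means inhibition above the mean of all tested compounds plus 3 SD, set per campaign, cut at about 35% in these data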
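assay system = NS3 helicase fragment of HCV | buffer or medium = MOPS pH 6.5, MgCl2, DTT, Tween20, BSA | timing = 60 min unwinding reaction at 25 °C after ATP addition | signal = Cy5 beacon fluorescence read at start and 1 h | read-out basis = % inhibition of unwinding | control set = low DMSO, high thioflavine S at 110 µM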
TAAR1 antag – human TAAR1 antagonism | Q96RJ0 | CHO RD-HGA16 TAAR1, Fluo-8 calcium fluorescence, antagonist | inhibition, % at 3 µM | 360,000 tested, 1.5% active | AID 624466;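 active means inhibition above a per-plate cutoff, the mean inhibition of test compounds on that plate plus 3 SD, cut at about 49% in these data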
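System: CHO RD-HGA16 cells bearing hTAAR1. Reagent: EC80 β-phenethylamine stimulus. Schedule: seeding 17-24 h prior, 75-min 37 °C, 30-min RT dye loading. Signal: Fluo-8 intracellular calcium dye fluorescence, real-time kinetic reads. Read-out: % inhibition from peak post-agonist over basal fluorescence ratio. Benchmarks: vehicle wells and EC80 agonist wells. Replicates: n of 1.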
TAAR1 nonsel count – nonselective antagonist in TAAR1 antagonist counter-screen | shares compounds with TAAR1 antag | counterscreen cell line, calcium fluorescence, antagonist mode | inhibition, % at 3 µM | 2,400 tested, 77% active | AID 651780; in the data active means inhibition above about 22%;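 further: CHO-Ga16 host cells stimulated with ATP at an EC80 level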
TAAR1 antag conf – confirmation of human TAAR1 antagonists; shares compounds with TAAR1 antag; TAAR1-expressing cells, fluorescence antagonist read-out; inhibition, % at 3 µM; 2,400 tested, 40% active; in the data active means inhibition above about 49%;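 further: CHO-Ga16 host cells challenged with agonist PEA near its EC80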
Ga16 ag counter – nonselective Ga16 agonist in TAAR1 antagonist counter-screen | shares compounds with TAAR1 antag | Ga16-expressing cells, calcium fluorescence, agonist counterscreen | activation, % at 3 µM | 2,400 tested, 18% active | AID 651953; in the data active means activation above about 12%
TAAR1 ag count – activates human TAAR1 in antagonist counter-screen. activation, % at 3 µM. shares compounds with TAAR1 antag. AID 651955. 2,400 tested, 2% active. hTAAR1 cell line, fluorescence activation, agonist mode; in the data active means activation above about 37%;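 further: CHO cells stably expressing TAAR1 with calcium dye readout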
Numbers stand for hits; - = inactive; . = not tested or not shown. Most compounds without a hit are left out; they make up all but 3.7% or so of the library.

SMILES	TAAR1 agonist	rCAG binder	HCV core dimer	HCV NS3 hel inh	TAAR1 antag	TAAR1 nonsel count	TAAR1 antag conf	Ga16 ag counter	TAAR1 ag count
CCOC(=O)Cn1c(=O)oc2cc(S(=O)(=O)N(C)Cc3ccccc3)ccc21	-	-	-	-	65	-	-	-	-
O=C(O)CCc1ccc(S(=O)(=O)Nc2ccc(OCc3ccccc3)cc2)cc1	-	-	-	-	-	.	.	.	.
N/C(Cc1ccc(Cl)cc1Cl)=N\OC(=O)c1ccccc1F	-	-	-	-	-	.	.	.	.
CCc1cc(=O)oc2cc(C)cc(OCC(=O)NCCc3c[nH]c4ccccc34)c12	-	-	-	-	68.8	29.1	-	-	-
C[C@@H]1OC(c2ccccc2)N(C)[C@H]2C[C@H]3c4[nH]c5cccc(-c6ccccc6)c5c4CCN3C[C@@H]12 (some centres not stated)	.	-	.	.	.	.	.	.	.
CCOC(=O)C1(Cc2ccccc2C)CCCN(C(=O)c2ccc3nccnc3c2)C1 (configuration not stated)	-	-	-	-	67	24	49	-	-
CCCOC(c1ccccc1)(c1ccccc1)C(Oc1nc(C)cc(C)n1)C(=O)O (configuration not stated)	-	-	-	-	-	.	.	.	.
O=C(OC12CCCN(C1)/C(=C/c1ccccc1)C2)C1CCCCC1 (configuration not stated)	.	-	.	.	.	.	.	.	.
Cc1ccc(C(C(=O)NC2CCCC2)N(Cc2ccc3c(c2)OCO3)C(=O)Cc2cccs2)cc1 (configuration not stated)	-	-	-	-	66.2	26.2	55.9	-	-
CCCCS(=O)(=O)N1CCCc2nc(-c3ccc(OC)cc3)ccc21	-	-	.	.	49.4	32.0	-	-	-
COc1ccc(/C=C2\C(=O)N(c3c(Cl)cc(Cl)cc3Cl)N=C2NC(=O)c2cccc([N+](=O)[O-])c2)cc1	.	.	-	-	.	.	.	.	.
COc1cc(/C=N/NC(=O)c2cccnc2)ccc1OS(=O)(=O)c1cc(C)ccc1C	-	-	-	-	64	32	57	14	-
CCOc1ccc2ncc(S(=O)(=O)c3ccccc3)c(N3CCN(c4ccccc4)CC3)c2c1	-	-	-	.	-	.	.	.	.
CCOc1ccc(-n2c(SCC(=O)Nc3ccc(Oc4ccccc4)cc3)nnc2-c2ccncc2)cc1	.	-	.	.	.	.	.	.	.
O=C(CC(C(=O)c1ccccc1)c1ccccc1)c1ccccc1 (configuration not stated)	-	-	.	.	66.7	22.7	-	-	-
COc1ccc(CCNC(=O)c2cc(-c3cc(Cl)ccc3O)n[nH]2)cc1OC	-	-	-	-	60.5	39.0	53.9	12.8	-
Cc1ccc(-c2cc(C(=O)N3CCN(c4ccccc4O)CC3)c3ccccc3n2)cc1	-	-	-	.	62.4	35.8	-	-	-
COc1ccc(-c2cc(-c3nnc4sc(-c5cccs5)nn34)[nH]n2)cc1	.	-	.	.	.	.	.	.	.
CC(CCc1ccccc1)NC(=O)COC(=O)c1cccc2ccccc12 (configuration not stated)	-	-	-	-	-	.	.	.	.
CN(Cc1ccc2c(c1)CCCN2C)C(=O)[C@@H](Cc1ccccc1)NC(=O)[C@H]1O[C@@H](n2ccc(=O)[nH]c2=O)[C@H](O)[C@@H]1O	-	-	.	.	-	.	.	.	.
O=C(Nc1ccc(-c2ccccc2)cc1)c1ccc2c(c1)S(=O)(=O)c1ccccc1C2=O	-	-	-	.	-	.	.	.	.
Cc1ccc2cc(NC(=O)c3ccc(C(C)(C)C)cc3)ccc2n1	-	-	-	-	58.1	24.9	-	-	-
Cc1cc(NS(=O)(=O)c2ccc(NC(=O)Cc3cccs3)cc2)no1	.	.	-	-	.	.	.	.	.
COc1cc(C(=O)Nc2cccc(-c3nnc(-c4ccco4)o3)c2)ccc1OC(C)=O	-	-	-	-	64.1	26.3	-	-	-
O=C(CCc1ccc(O)cc1)c1c(O)cc(O)cc1O	-	-	-	.	-	.	.	.	.
SMILES	TAAR1 agonist	rCAG binder	HCV core dimer	HCV NS3 hel inh	TAAR1 antag	TAAR1 nonsel count	TAAR1 antag conf	Ga16 ag counter	TAAR1 ag count
COc1ccccc1N1CCN(C(=O)c2cccc(S(=O)(=O)N3c4ccccc4CC3C)c2)CC1 (configuration not stated)	-	-	.	.	74.8	38.9	49.9	-	-
NC(=O)C1CCN(C(=O)c2cc(-c3ccc(Cl)s3)nc3ccccc23)CC1	-	-	.	.	59.9	32.3	-	-	-
C#CCN(C[C@@H](CC(C)C)NC(=O)OC(C)(C)C)S(=O)(=O)c1ccc(Br)cc1F	-	-	.	.	51	-	-	-	-
CC1(C)N=C(SCC(=O)Nc2ccc(Cl)cc2)C(c2ccc(Cl)cc2)=N1	-	-	-	-	68	27	-	-	-
Cn1cncc1C#Cc1c(-c2ccc(S(C)(=O)=O)cc2)sc2ccccc12	-	-	.	.	60.8	32.5	-	-	-
COc1ccccc1-c1cc(NC(C)=O)c2ncc(-c3ccccc3)n2c1	-	-	.	.	55.9	23.6	-	21.4	-
Cc1ccc2nc(/C(C#N)=C\c3ccc(Oc4ccc(C(F)(F)F)cc4[N+](=O)[O-])cc3)[nH]c2c1	-	-	-	-	-	.	.	.	.
COc1ccc(C2=CC(=O)C[C@H](c3ccc(F)cc3)C2)cc1OC	-	-	.	.	92	-	51	-	-
O=C(CSc1nnc(Cc2cccs2)n1C1CCCCC1)N1CCCc2ccccc21	-	-	-	-	64.4	36.0	53.7	-	-
COC(=O)C1=C(C)N(C)C(=NCC2CC2)NC1c1cccc(Cl)c1 (configuration not stated)	-	-	.	.	-	.	.	.	.
COc1ccccc1NS(=O)(=O)c1cccc(NC(=O)Nc2ccccc2)c1	-	-	-	-	98	60	94	15	50
O=C(NC1CCCC1)N1CCC(c2nc3ccc(Cl)cc3[nH]2)CC1	.	-	.	.	.	.	.	.	.
Cc1nn(C)cc1/C=C1\SC(=S)NC1=O	-	-	-	-	-	.	.	.	.
O=C(Nc1ccon1)c1ccc(OC2CCCC2)cc1	-	-	-	-	-	.	.	.	.
O=C1c2ccccc2C(c2nnnn2Cc2ccccc2)N1CCc1ccc(O)cc1 (configuration not stated)	-	-	.	.	67.1	28.4	52.8	-	-
Fc1ccccc1-c1nc(-c2ccccc2)no1	-	-	-	-	-	.	.	.	.
O=C(CNCc1ccccc1[N+](=O)[O-])N1CCC2(CC1)OCCO2	.	-	.	.	.	.	.	.	.
